Activity calls are given as the source filed them. The rule behind the calls is not given here.
Tests used:
Influenza B virus = experiment: Antiviral activity against Influenza B virus B/Ned/537/05 infected in MDCK cells assessed as protection against virus-induced reduction in cell viability after 3 to 6 days by MTS assay; assay type: functional, organism-based; conditions: B/Ned/537/05, MDCK
Procedure, shortened: (§1)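 MDCK cells seeded at 9000/well and infected one day later (semiconfluent) with 100 CCID50 virus. Medium was FCS-free Ultra MDCK with 2 μg/mL TPCK-trypsin. Serial five-fold compound dilutions (top 100 μM) were added with the virus, followed by 3–6 days at 35 °C. MTS read-out gave % protection versus virus and mock controls. EC50 was interpolated from semi-log curves; mean of two or three experiments.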

[1] = Cytotoxicity against MDCK cells assessed as alterations in normal cell morphology measured after 3 to 6 days by microscopic analysis; assay type: cell-based, Canis lupus familiaris; conditions: dog
Procedure, shortened: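 Uninfected MDCK cultures in FCS-free Ultra MDCK medium with trypsin received five-fold compound dilutions (up to […]) for 3–6 days at 35 °C. Microscopy scored morphology, and MCC was taken as the lowest concentration causing minimal rounding, shrinking or lysis.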

Human coronavirus 229E = experiment: Antiviral activity against Human coronavirus 229E infected in human HEL299 cells assessed as inhibition of virus-induced cytopathic effect after 3 to 6 days by MTS assay; assay type: functional, organism-based
Human alphaherpesvirus 1 = experiment: Antiviral activity against Herpes simplex virus type 1 infected in human HEL299 cells assessed as inhibition of virus-induced cytopathic effect after 3 to 6 days by MTS assay; assay type: functional, organism-based
[2] = test system: Mammalian orthoreovirus 1; experiment: Antiviral activity against Reovirus-1 infected in African green monkey Vero cells assessed as inhibition of virus-induced cytopathic effect after 3 to 6 days by MTS assay; assay type: functional, organism-based
Coxsackievirus B4 = experiment: Antiviral activity against Coxsackie B4 virus infected in human HeLa cells assessed as inhibition of virus-induced cytopathic effect after 3 to 6 days by MTS assay; assay type: functional, organism-based
MDCK = experiment: Cytotoxicity against MDCK cells assessed as reduction in cell viability measured after 3 to 6 days by MTS assay; assay type: cell-based, Canis lupus familiaris; conditions: dog
Procedure, shortened: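 Mock-infected MDCK plates were run in parallel (FCS-free Ultra MDCK medium with TPCK-trypsin) with serial five-fold dilutions up to […], 35 °C for 3–6 days. CC50 was interpolated from semi-log dose-response curves; mean of two or three experiments.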

Human adenovirus 2 = experiment: Antiviral activity against Human adenovirus type 2 infected in human HEL299 cells assessed as inhibition of virus-induced cytopathic effect after 3 to 6 days by MTS assay; assay type: functional, organism-based
Human alphaherpesvirus 2 = experiment: Antiviral activity against Herpes simplex virus type 2 infected in human HEL299 cells assessed as inhibition of virus-induced cytopathic effect after 3 to 6 days by MTS assay; assay type: functional, organism-based
[3] = test system: Respiratory syncytial virus; experiment: Antiviral activity against Respiratory syncytial virus Long infected in human HeLa cells assessed as inhibition of virus-induced cytopathic effect after 3 to 6 days by MTS based microscopy; assay type: functional, organism-based
[4] = test system: Vesicular stomatitis virus; experiment: Antiviral activity against Vesicular stomatitis virus infected in human HEL299 cells assessed as inhibition of virus-induced cytopathic effect after 3 to 6 days by MTS assay; assay type: functional, organism-based
Vero = experiment: Cytotoxicity against African green monkey Vero cells assessed as reduction in cell viability measured after 3 to 6 days by MTS assay; assay type: cell-based; conditions: chlorocebus sabaeus
Human respirovirus 3 = experiment: Antiviral activity against Parainfluenza virus 3 infected in African green monkey Vero cells assessed as inhibition of virus-induced cytopathic effect after 3 to 6 days by MTS assay; assay type: functional, organism-based
Yellow fever virus = experiment: Antiviral activity against Yellow fever virus infected in African green monkey Vero cells assessed as inhibition of virus-induced cytopathic effect after 3 to 6 days by MTS assay; assay type: functional, organism-based
Sindbis virus = experiment: Antiviral activity against Sindbis virus infected in African green monkey Vero cells assessed as inhibition of virus-induced cytopathic effect after 3 to 6 days by MTS assay; assay type: functional, organism-based
[5] = Cytotoxicity against human HeLa cells assessed as alterations in normal cell morphology measured after 3 to 6 days by microscopic analysis; assay type: cell-based
Procedure, shortened: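 Mock-infected HeLa cultures in 2% FCS medium received serial five-fold dilutions […] for 3–6 days at 37 °C. MCC was the lowest concentration giving microscopically visible minimal change in cell morphology (rounding, shrinking, lysis).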

Vaccinia virus = experiment: Antiviral activity against Vaccinia virus infected in human HEL299 cells assessed as inhibition of virus-induced cytopathic effect after 3 to 6 days by MTS assay; assay type: functional, organism-based; conditions: Orthopoxvirus vaccinia
Influenza A virus = experiment: Antiviral activity against Influenza A virus (A/Puerto Rico/8/34(H1N1)) infected in MDCK cells assessed as protection against virus-induced reduction in cell viability after 3 to 6 days by MTS assay; assay type: functional, organism-based; conditions: A/Puerto Rico/8/1934(H1N1); procedure, shortened: as §1
[6] = test system: Human immunodeficiency virus; experiment: Antiviral activity against HIV; assay type: functional, organism-based
Punta Toro virus = experiment: Antiviral activity against Punta Toro virus infected in African green monkey Vero cells assessed as inhibition of virus-induced cytopathic effect after 3 to 6 days by MTS assay; assay type: functional, organism-based

| Compound | EC50 (Influenza B virus) [µM] | MCC [1] [µM] | Activity (Human coronavirus 229E) | Activity (Human alphaherpesvirus 1) | Activity [2] | Activity (Coxsackievirus B4) | CC50 (MDCK) [µM] | Activity (Human adenovirus 2) | Activity (Human alphaherpesvirus 2) | EC50 [3] [µM] | Activity [4] | Activity (Vero) | Activity (Human respirovirus 3) | Activity (Yellow fever virus) | Activity (Sindbis virus) | MCC [5] [µM] | Activity (Vaccinia virus) | EC50 (Influenza A virus) [µM] | Activity [6] | Activity (Punta Toro virus) |
| --- | --- | --- | --- | --- | --- | --- | --- | --- | --- | --- | --- | --- | --- | --- | --- | --- | --- | --- | --- | --- |
| CCCN1C(N)=NC(N)=NC12CCN(C(=O)c1c(C)noc1C)CC2 | > 100 | > 100 | inactive | inactive | inactive | inactive | > 100 | inactive | inactive | > 100 | inactive | Non-Toxic | inactive | inactive | inactive | > 100 | inactive | > 100 | inactive | inactive |
| CC(=O)N[C@H]1[C@H]([C@H](O)[C@H](O)CO)OC(C(=O)O)=C[C@@H]1N=C(N)N [ZANAMIVIR] | 0.14 | > 100 | – | – | – | – | > 100 | – | – | – | – | – | – | – | – | – | – | 1.3 | – | – |
| COCCN1C(N)=NC(N)=NC12CCN(C(=O)c1cccn1C)CC2 | > 100 | > 100 | inactive | inactive | inactive | inactive | > 100 | inactive | inactive | > 100 | inactive | Non-Toxic | inactive | inactive | inactive | > 100 | inactive | > 100 | inactive | inactive |
| NC1=NC2(CCNCC2)N(c2cccc(Cl)c2)C(N)=N1 | > 100 | > 100 | inactive | inactive | inactive | inactive | > 100 | inactive | inactive | > 100 | inactive | Non-Toxic | inactive | inactive | inactive | > 100 | inactive | > 100 | inactive | inactive |
| NC(=O)c1ncn([C@@H]2O[C@H](CO)[C@@H](O)[C@H]2O)n1 [RIBAVIRIN] | 3.2 | ≥ 20 | – | – | – | – | – | – | – | – | – | – | – | – | – | > 250 | – | 11 | – | – |
| CCCN1C(N)=NC(N)=NC12CCN(C(=O)C1CC1)CC2 | > 100 | > 100 | inactive | inactive | inactive | inactive | > 100 | inactive | inactive | > 100 | inactive | Non-Toxic | inactive | inactive | inactive | > 100 | inactive | > 100 | inactive | inactive |
| COc1cccc(N2C(N)=NC(N)=NC23CCNCC3)c1 | > 100 | > 100 | inactive | inactive | inactive | inactive | > 100 | inactive | inactive | > 100 | inactive | Non-Toxic | inactive | inactive | inactive | > 100 | inactive | > 100 | inactive | inactive |
| NC1=NC2(CCN(C(=O)c3ccc4ccccc4c3)CC2)N(c2cccc(Cl)c2)C(N)=N1 | 4 | ≥ 4 | inactive | inactive | inactive | inactive | > 100 | inactive | inactive | > 100 | inactive | Non-Toxic | inactive | inactive | inactive | ≥ 100 | inactive | 28 | inactive | inactive |
| CCCN1C(N)=NC(N)=NC12CCN(C(=O)NCCC(=O)OCC)CC2 | > 100 | > 100 | inactive | inactive | inactive | inactive | > 100 | inactive | inactive | > 100 | inactive | Non-Toxic | inactive | inactive | inactive | > 100 | inactive | > 100 | inactive | inactive |
| CCCN1C(N)=NC(N)=NC12CCN(S(=O)(=O)CCC)CC2 | > 100 | > 100 | inactive | inactive | inactive | inactive | > 100 | inactive | inactive | > 100 | inactive | Non-Toxic | inactive | inactive | inactive | > 100 | inactive | > 100 | inactive | inactive |
| CC(C)(C)OC(=O)N1CCC2(CC1)N=C(N)N=C(N)N2c1cccc(Cl)c1 | 24 | ≥ 20 | inactive | inactive | inactive | inactive | > 100 | inactive | inactive | > 100 | inactive | Non-Toxic | inactive | inactive | inactive | > 100 | inactive | 11 | inactive | inactive |
| COCCN1C(N)=NC(N)=NC12CCN(S(=O)(=O)c1ccccc1)CC2 | > 100 | > 100 | inactive | inactive | inactive | inactive | > 100 | inactive | inactive | > 100 | inactive | Non-Toxic | inactive | inactive | inactive | > 100 | inactive | > 100 | inactive | inactive |
| NC12CC3CC(CC(C3)C1)C2 [AMANTADINE] | > 500 | > 500 | – | – | – | – | > 500 | – | – | – | – | – | – | – | – | – | – | 26 | – | – |
| CC(N)C12CC3CC(CC(C3)C1)C2 (stereo unspecified) [RIMANTADINE] | > 500 | ≥ 500 | – | – | – | – | > 500 | – | – | – | – | – | – | – | – | – | – | 28 | – | – |
